ChEMBL document CHEMBL3612019, “Revisiting 1,3,4-Oxadiazol-2-ones: Utilization in the Development of ABHD6 Inhibitors” (Bioorg Med Chem, 2015)
Activity calls are given as the source filed them. The rule behind the calls is not given here.

Experiments:
[1] = molecular target: T1, Fatty-acid amide hydrolase 1 (Mus musculus) (UniProt O08914); test: Inhibition of FAAH in mouse whole brain membranes at 10 uM incubated for 1 hr by TAMRA-FP probe based competitive activity-based protein profiling assay; assay type: cell membranes; conditions: Membrane
T1 sequence (whole entry): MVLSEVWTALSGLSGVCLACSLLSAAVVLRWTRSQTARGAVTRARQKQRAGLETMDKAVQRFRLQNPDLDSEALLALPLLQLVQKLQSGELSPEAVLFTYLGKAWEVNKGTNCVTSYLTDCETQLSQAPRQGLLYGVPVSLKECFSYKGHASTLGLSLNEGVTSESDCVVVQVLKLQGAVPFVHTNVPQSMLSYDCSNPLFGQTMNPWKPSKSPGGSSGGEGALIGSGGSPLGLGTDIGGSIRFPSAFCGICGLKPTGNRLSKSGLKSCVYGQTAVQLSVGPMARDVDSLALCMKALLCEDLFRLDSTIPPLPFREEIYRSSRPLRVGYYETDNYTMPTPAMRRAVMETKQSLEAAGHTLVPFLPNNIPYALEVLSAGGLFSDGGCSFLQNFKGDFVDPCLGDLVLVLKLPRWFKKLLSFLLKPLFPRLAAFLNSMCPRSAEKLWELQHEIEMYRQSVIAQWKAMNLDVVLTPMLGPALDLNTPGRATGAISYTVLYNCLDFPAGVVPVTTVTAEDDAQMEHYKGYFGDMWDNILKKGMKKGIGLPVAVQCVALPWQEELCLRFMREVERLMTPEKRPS
Summary of the method: (§1)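 Competitive ABPP on mouse brain membranes (100 µg) treated 1 h with DMSO or inhibitor. TAMRA-FP labelling then ran 1 h at RT (final probe 2 µM). Reaction was quenched with gel loading buffer and proteins resolved by 10% SDS–PAGE for fluorescent band read-out. WWL70 located the ABHD6 band. Gels are representative of two experiments.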

[2] = molecular target: T1, Fatty-acid amide hydrolase 1 (Mus musculus); test: Inhibition of FAAH in mouse whole brain membranes at 32.5 uM incubated for 1 hr by TAMRA-FP probe based competitive activity-based protein profiling assay; assay type: cell membranes; conditions: Membrane; summary of the method: as §1
[3] = molecular target: T2, Monoglyceride lipase (Mus musculus) (UniProt O35678); test: Inhibition of MAGL in mouse whole brain membranes at 32.5 uM incubated for 1 hr by TAMRA-FP probe based competitive activity-based protein profiling assay; assay type: cell membranes; conditions: Membrane; summary of the method: as §1
T2 sequence (whole entry): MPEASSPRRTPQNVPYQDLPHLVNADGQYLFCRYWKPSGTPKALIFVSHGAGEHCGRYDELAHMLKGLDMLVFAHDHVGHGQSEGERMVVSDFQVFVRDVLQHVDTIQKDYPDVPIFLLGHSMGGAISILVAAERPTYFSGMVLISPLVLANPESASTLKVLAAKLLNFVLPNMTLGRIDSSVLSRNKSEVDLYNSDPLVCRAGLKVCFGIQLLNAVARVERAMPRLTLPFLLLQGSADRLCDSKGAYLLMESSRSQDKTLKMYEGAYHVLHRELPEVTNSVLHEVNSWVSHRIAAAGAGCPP

[4] = molecular target: T3, Lysophosphatidylserine lipase ABHD12 (Mus musculus) (UniProt Q99LR1); test: Inhibition of ABHD12 in mouse whole brain membranes at 32.5 uM incubated for 1 hr by TAMRA-FP probe based competitive activity-based protein profiling assay; assay type: cell membranes; conditions: Membrane; summary of the method: as §1
T3 sequence (whole entry): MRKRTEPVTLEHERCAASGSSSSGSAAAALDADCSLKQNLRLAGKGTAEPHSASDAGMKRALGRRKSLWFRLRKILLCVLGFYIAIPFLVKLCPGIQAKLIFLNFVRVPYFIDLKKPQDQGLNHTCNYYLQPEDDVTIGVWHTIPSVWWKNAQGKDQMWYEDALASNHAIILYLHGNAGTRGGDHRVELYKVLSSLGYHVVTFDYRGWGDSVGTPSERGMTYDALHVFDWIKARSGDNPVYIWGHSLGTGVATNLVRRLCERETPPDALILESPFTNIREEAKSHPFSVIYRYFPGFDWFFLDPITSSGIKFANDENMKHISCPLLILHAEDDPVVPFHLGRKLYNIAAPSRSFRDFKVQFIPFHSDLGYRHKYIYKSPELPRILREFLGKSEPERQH

[5] = molecular target: T4, Monoacylglycerol lipase ABHD6 (Homo sapiens, UniProt Q9BV23); test: Inhibition of human ABHD6 expressed in HEK293 cells at 1 uM pre-incubated for 10 mins before 2-AG substrate addition followed by rapid 40 fold compound dilution measured after 60 mins by HPLC method; assay type: cell-based
T4 sequence (Q9BV23 whole entry): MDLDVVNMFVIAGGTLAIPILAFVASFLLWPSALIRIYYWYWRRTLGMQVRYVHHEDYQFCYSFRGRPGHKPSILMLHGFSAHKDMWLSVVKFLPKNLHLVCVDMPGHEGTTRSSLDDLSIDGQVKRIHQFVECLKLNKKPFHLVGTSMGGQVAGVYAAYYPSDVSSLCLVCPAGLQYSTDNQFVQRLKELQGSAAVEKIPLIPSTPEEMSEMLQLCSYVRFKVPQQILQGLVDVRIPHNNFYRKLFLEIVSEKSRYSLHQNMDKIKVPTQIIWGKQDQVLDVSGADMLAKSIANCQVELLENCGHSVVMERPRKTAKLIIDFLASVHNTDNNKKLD

[6] = molecular target: T4, Monoacylglycerol lipase ABHD6; test: Inhibition of human ABHD6 expressed in HEK293 cells at 1 uM pre-incubated for 10 mins before 2-AG substrate addition followed by rapid 40 fold compound dilution measured after 90 mins by HPLC method; assay type: cell-based
[7] = molecular target: T5, Monoglyceride lipase (Homo sapiens, UniProt Q99685); test: Inhibition of human MAGL expressed in HEK293 cells pre-incubated for 10 mins before 2-AG substrate addition by HPLC method; assay type: cell-based; conditions: read-out: IC50
T5 sequence (Q99685 whole entry): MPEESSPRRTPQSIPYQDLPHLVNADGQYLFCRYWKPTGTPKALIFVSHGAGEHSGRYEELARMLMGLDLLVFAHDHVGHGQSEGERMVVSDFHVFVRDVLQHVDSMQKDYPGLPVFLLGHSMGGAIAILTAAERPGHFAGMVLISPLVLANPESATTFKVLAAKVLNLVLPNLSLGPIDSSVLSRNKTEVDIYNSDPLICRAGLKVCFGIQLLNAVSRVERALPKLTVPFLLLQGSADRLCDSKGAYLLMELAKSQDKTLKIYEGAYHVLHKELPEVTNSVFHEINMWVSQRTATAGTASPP
Summary of the method: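 Lysates of hMAGL-overexpressing HEK293 cells in 50 mM Tris–HCl pH 7.4 with 1 mM EDTA. After a 10 min preincubation with inhibitor or DMSO, 2-AG was added (final 50 µM) and incubated 10 min at 37 °C. The reaction was stopped and samples centrifuged. Arachidonic acid formation and 2-AG depletion were measured by HPLC. Replicates as for the FAAH assay.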

SMILES	inhibition [1]	inhibition [2]	inhibition [3]	inhibition [4]	IC50 [5] [µM]	IC50 [6] [µM]	IC50 [7] [µM]
COc1nn(Cc2cccc(N)c2)c(=O)o1	inactive	Active	Active	Active	3.63	3.31	
Nc1cccc(Cn2nc(Oc3ccccc3)oc2=O)c1	Active						7.94
